Compound activity from PubChem.
C-LANA FP: KSHV C-LANA DNA binding inhibition; MBP-C-LANA/FAM-LBS DNA binding, fluorescence polarization; inhibition, % at 9 µM; 0.078% of 340,000 active;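 active = highest replicate inhibition at or above 60% at 9 µM, even if other replicates fall short; inactive = all replicates below 60% inhibition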;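 also: 0% = neutral control wells and 100% = 4 µM acridine orange control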
Keap1-Nrf2 PPI: inhibitors of human Keap1-Nrf2 protein-protein interaction. Keap1 Kelch-Nrf2 peptide fluorescence polarization, 1536-well. inhibition, % at 9.4 µM. 0.15% of 340,000 active; in the data active = inhibition above about 12%;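 also: human Keap1 Kelch domain with fluorescein labeled Nrf2 9mer peptide probe; 0% = neutral control wells and 100% = peptide positive control; higher means more block of Keap1 binding to Nrf2 peptide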
Target sequence (Q14145 whole entry, looked up, the tested form may be a part): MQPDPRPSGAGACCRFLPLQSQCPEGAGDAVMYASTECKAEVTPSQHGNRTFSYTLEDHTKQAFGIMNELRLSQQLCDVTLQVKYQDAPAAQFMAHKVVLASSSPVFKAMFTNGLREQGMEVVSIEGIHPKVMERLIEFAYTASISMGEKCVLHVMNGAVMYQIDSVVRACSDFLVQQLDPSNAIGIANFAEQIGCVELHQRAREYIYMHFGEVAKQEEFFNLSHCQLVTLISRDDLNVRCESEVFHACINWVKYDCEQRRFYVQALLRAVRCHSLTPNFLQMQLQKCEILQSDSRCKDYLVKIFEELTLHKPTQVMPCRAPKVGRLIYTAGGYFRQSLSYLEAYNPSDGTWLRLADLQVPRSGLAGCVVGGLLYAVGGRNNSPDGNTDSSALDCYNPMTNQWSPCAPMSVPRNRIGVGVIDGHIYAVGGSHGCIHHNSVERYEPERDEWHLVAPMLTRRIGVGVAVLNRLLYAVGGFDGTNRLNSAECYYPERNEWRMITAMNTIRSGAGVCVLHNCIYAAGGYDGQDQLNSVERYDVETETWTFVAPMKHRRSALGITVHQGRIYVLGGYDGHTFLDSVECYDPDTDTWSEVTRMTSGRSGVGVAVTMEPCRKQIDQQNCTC
CAL PDZ FP-1: blocks peptide binding to the human CAL PDZ domain; Q9HD26; purified CAL PDZ, TMR-peptide fluorescence polarization, 1 h; inhibition, % at 24.9 µM; 0.92% of 300,000 active; AID 602252;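 active = mean inhibition of at least 30% with at least half of replicates also reaching 30%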;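 also: 0% = DMSO neutral control and 100% = excess unlabeled competitor peptide PRC23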
CAL PDZ FP-2: blocks peptide binding to human CAL PDZ domain | Q9HD26 | purified CAL PDZ, TMR-peptide fluorescence polarization, 1 h | inhibition, % at 20 µM | 0.02% of 330,000 active | AID 504414;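 active = highest replicate inhibition of at least 40%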;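 also: plate controls were DMSO neutral control wells for no effect and unlabeled competitor peptide control wells for full effect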
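Material: tagged CAL PDZ domain; buffer or medium: 25 mM sodium phosphate pH 7.4, 150 mM NaCl, TCEP, IgG, Thesit; compound dosing: single point, 20 µM; schedule: 1 h incubation at room temperature before polarization reading; measured by: FP readout, S and P plane fluorescence; read-out basis: percent inhibition from loss of millipolarization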
miR122 inh: inhibitors of miR-122 in Huh7 cells | AID 602342 | 0.3% of 340,000 active | activation (reporter increase), % at 12.5 µM | Huh7 miR-122 Renilla luciferase sensor, 48 h; neutral wells = 0, positive control = 100;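 active = mean replicate activation score at least 90 and every replicate individually at or above 90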;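 also: higher luciferase means less miR-122 activity so hits act as miR-122 inhibitors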
The depositor's hits bear a star; ? = inconclusive; . = no result shown; [ ] = another dose, or the depositor's remark. Rows were chosen to be rich in hits. Some 1.1% of all compounds tested hit in one or more screens of this group.

SMILES	C-LANA FP	Keap1-Nrf2 PPI	CAL PDZ FP-1	CAL PDZ FP-2	miR122 inh
C[C@@H]1CN([C@@H](C)CO)C(=O)c2cc(C#CCN(C)C)cnc2O[C@H]1CN(C)C(=O)NC1CCCC1	.	.	.	.	-8[16.7 µM]
Cc1ccc(OCCCCn2ccnc2C)c(C)c1	5	1	79*	7	.
COc1cccc(S(=O)(=O)Nc2ccc3c(c2)[C@@H]2C[C@H](CC(=O)N[C@@H](C)c4ccccc4)O[C@@H](CO)[C@@H]2O3)c1	.	.	.	.	8[16.7 µM]
COC(=O)C(CC(=O)c1ccc(C)cc1)n1nc(C)cc1C (configuration not stated)	-1	5	129*	0	-1
Cc1c(C(=O)N2CCN(S(=O)(=O)c3ccccc3)CC2)oc2ccc(Br)cc12	2	-3	32*	-2	1
C[C@H](CO)N1C[C@H](C)[C@@H](CN(C)C(=O)CN(C)C)Oc2cc(C3=CCCCC3)ccc2S1(=O)=O	.	.	.	.	1[16.7 µM]
Cc1ccc(S(=O)(=O)NN2C(=O)/C(=C/c3cccc(F)c3)SC2=S)cc1	2	-5	33*	-6	8
CCOc1ccc(C2OC34CCCCC3C(C#N)(C#N)C2(C#N)C(=N)O4)cc1OC (configuration not stated)	42	19*	0	0	-4
CCOc1ccc(NC(=O)CN2CCN(CC(=O)Nc3ccccc3OC)CC2)cc1	0	1	123*	.	-5
CC1=C(C(=O)OC(C)C)C(c2ccc(N(C)C)cc2)C2=C(CC(C)(C)CC2=O)N1 (configuration not stated)	-1	2	1	2	150*
Cc1cc(C)nc(NC(=O)c2c(-c3c(Cl)cccc3Cl)noc2C)n1	0	-1	-5	.	-4
CCOc1ncccc1C(=O)OCC(=O)N(CC(C)C)C1CCS(=O)(=O)C1 (configuration not stated)	0	-3	57*	0	-1
CSc1nsc(SCC(=O)NCc2ccc(C)cc2)n1	-1	2	71*	.	-4
CC1(C)N([O-])C(c2cccs2)=C[N+]1=O	0	2	1	-2	103*
COCCCNC1=C(Cl)C(=O)c2ccccc2C1=O	-1	0	0	0	-1
CCCNC(=O)c1ccccc1NS(=O)(=O)c1ccc2c(c1)OCCO2	1	3	69*	-2	16
Cc1ccc(-c2ccc3c(c2)O[C@@H](CN(C)CC2CCCC2)[C@H](C)CN([C@@H](C)CO)S3(=O)=O)cc1	.	.	.	.	14[16.7 µM]
Cc1noc(C)c1S(=O)(=O)N(C)C[C@@H]1Oc2ccc(NS(=O)(=O)c3ccc(Cl)cc3)cc2CC(=O)N([C@H](C)CO)C[C@H]1C	.	.	.	.	3[16.7 µM]
CCNC(=O)[C@@H]1[C@@H](CO)[C@@H]2Cn3c(ccc(-c4ccc(F)cc4)c3=O)[C@H]1N2C	.	.	.	.	15[16.7 µM]
O=C(NCc1nnc(SCC(=O)N2CCCCC2)o1)c1c(F)cccc1Cl	0	-4	78*	-1	0
CC(C)NC(=O)Nc1ccc2c(c1)C(=O)N([C@@H](C)CO)C[C@H](C)[C@@H](CN(C)C(=O)c1ccncc1)OCCCC[C@H](C)O2	.	.	.	.	1[16.7 µM]
O=C(C[C@@H]1CC[C@@H]2[C@H](COC[C@@H](O)CN2C(=O)C2CC2)O1)NCc1ccncc1	.	.	.	.	3[16.7 µM]
CC(NC(=O)c1cc(-c2ccncc2)nc2ccc(Br)cc12)C1CCCO1 (configuration not stated)	0	-2	45*	-2	0
CO[C@H]1CN(C)C(=O)c2cc(NS(C)(=O)=O)ccc2OC[C@H](C)N(C(=O)CN(C)C)C[C@@H]1C	.	.	.	.	1[16.7 µM]
Cc1noc(C)c1NC(=O)Nc1ccc2c(c1)CC(=O)N([C@@H](C)CO)C[C@H](C)[C@@H](CN(C)S(=O)(=O)c1cccs1)O2	.	.	.	.	-2[16.7 µM]
SMILES	C-LANA FP	Keap1-Nrf2 PPI	CAL PDZ FP-1	CAL PDZ FP-2	miR122 inh
C[C@@H]1CN([C@@H](C)CO)C(=O)c2cccc(NC(=O)c3ccncc3)c2O[C@@H]1CN(C)Cc1ccc(Oc2ccccc2)cc1	.	.	.	.	-2[16.7 µM]
C[C@H](CO)N1C[C@H](C)[C@H](CN(C)C(=O)C2CCC2)Oc2ncc(Br)cc2C1=O	.	.	.	.	26[16.7 µM]
O=C1NC(=O)/C(=C/c2cccc3ccccc23)S1	-2	?	-5	0	4
Cc1ccc(S(=O)(=O)N2CCOC2CNC(=O)C(=O)NCCc2ccccc2)cc1 (configuration not stated)	0	0	33*	-1	6
COc1cc(/C=C2\SC(=S)N(NS(=O)(=O)c3ccc(C)cc3)C2=O)cc(OC)c1OC	0	-2	0	0	1
CCOc1ccc(/C=N/NC(=O)c2ccoc2C)cc1OC	0	-4	182*	-1	-5
CC(C)NC(=O)N(C)C[C@@H]1OCCCC[C@H](C)Oc2ccc(NC(=O)NC3CCCCC3)cc2C(=O)N([C@@H](C)CO)C[C@H]1C	.	.	.	.	-6[16.7 µM]
